Experimental data from paper PMC11362829 (RSC Advances, 2024).
In brackets after ≈: the same amount, converted by molar mass.

Key:
[1] = target: T1, recombinant E. coli DXR enzyme (EcDXR) (Escherichia coli, UniProt P45568); assay: DXR enzyme inhibition assay; format: biochemical; settings: for inhibition at 50 µM: read-out: % Inhibition at 50 μM, EcDXR, 50 μM; for inhibition at 100 µM: read-out: % Inhibition at 100 μM, in vitro EcDXR inhibition, 100 μM
T1 sequence (P45568 1-398): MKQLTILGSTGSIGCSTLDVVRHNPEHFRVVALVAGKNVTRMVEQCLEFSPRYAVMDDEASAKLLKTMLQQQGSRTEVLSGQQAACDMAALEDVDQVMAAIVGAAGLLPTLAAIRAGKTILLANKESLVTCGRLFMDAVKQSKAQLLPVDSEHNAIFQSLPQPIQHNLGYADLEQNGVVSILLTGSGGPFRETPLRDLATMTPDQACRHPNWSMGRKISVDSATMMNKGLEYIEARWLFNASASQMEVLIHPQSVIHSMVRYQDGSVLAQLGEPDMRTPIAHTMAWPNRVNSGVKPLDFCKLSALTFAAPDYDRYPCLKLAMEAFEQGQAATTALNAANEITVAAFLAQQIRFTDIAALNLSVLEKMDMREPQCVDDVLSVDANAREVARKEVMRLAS
Procedure, shortened: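 Recombinant E. coli DXR, assayed with a commercial kit following the vendor protocol. Test compound from a DMSO stock; final DMSO ~0.2% v/v or lower. Enzyme and compound pre-incubated with shaking for 10 minutes, then DXP added to start the reaction. NADPH consumption read kinetically at 340 nm. Inhibition taken at a single level or across five levels for IC50. IC50 from one representative experiment run in duplicate.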

[2] = system: M. tuberculosis H37Rv mc^2 6206; assay: Screening against M. tuberculosis and MIC by Alamar Blue assay; format: cell-based; settings: for MIC: Mycobacterium tuberculosis, H37RV, read-out: MIC against M. tuberculosis
[3] = Dilution of DMSO stock with the aqueous assay buffer; format: physicochemical; settings: dilution for the 50 μM enzyme assay
E. coli = assay: Screening against ESKAPE pathogens: E. coli; format: cell-based
Procedure, shortened: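 E. coli grown in LB at 37 °C with shaking at 200 rpm to turbidity, then diluted to OD600 0.02. Test compound freshly dissolved in DMSO and added at one of two single levels. Growth judged visually after 24 h at 37 °C against DMSO-treated controls.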

CC(NC(=O)c1cccc(O)c1O)P(=O)(O)O (stereo not drawn) [Compound 21c, (1-(2,3-Dihydroxybenzamido)ethyl)phosphonic acid] gave an inhibition at 50 µM [1] of 60.1%.

For O=C(NC(c1ccccc1)P(=O)(O)O)c1coc2ccccc2c1=O (stereo not drawn) [Compound 23a, ((4-Oxo-4H-chromene-3-carboxamido)(phenyl)methyl)phosphonic acid], the “Effect on M. tuberculosis growth” value ([2]; 200 μM) was “none of the tested compounds affected M. tuberculosis growth”, the IC50 [1] was 6.09 µM and the inhibition at 50 µM [1] was 79.8%.

Molecule O=CN(O)CCCP(=O)(O)O [FSM, Fosmidomycin, reference compound] has an inhibition at 100 µM [1] of 100%.

For CC(NC(=O)c1ccccc1O)P(=O)(O)O (stereo not drawn) [Compound 20c, (1-(2-Hydroxybenzamido)ethyl)phosphonic acid], the “Behaviour during dilution with the aqueous buffer” value (“Behaviour during dilution” for short) [3] was “precipitated during dilution”.

With O=C(NC(c1cccc2ccccc12)P(=O)(O)O)c1ccccc1O (stereo not drawn) [Compound 20d, ((2-Hydroxybenzamido)(naphthalen-1-yl)methyl)phosphonic acid] the “Effect on M. tuberculosis growth” value ([2]; 500 μM) was “inhibited M. tuberculosis growth”, the MIC [2] was > 250 µM and the IC50 [1] was 32.9 µM. The “folds less potent than 22d” value ([1]; EcDXR IC50 compared to 22d) was ~8 fold and the inhibition at 50 µM [1] was 81.3%.

With O=C(NCP(=O)(O)O)c1cccc(O)c1O [Compound 21b, ((2,3-Dihydroxybenzamido)methyl)phosphonic acid] the inhibition at 50 µM [1] was 68.4%.

Work on O=C(O)c1ccccc1O [Compound F12, Salicylic acid] yielded an inhibition at 100 µM [1] of 87.4%.

In the case of O=C(NC(c1cccc2ccccc12)P(=O)(O)O)c1cccc(O)c1O (stereo not drawn) [Compound 21d, ((2,3-Dihydroxybenzamido)(naphthalen-1-yl)methyl)phosphonic acid], the inhibition at 50 µM [1] is reported as 78.5%.

For O=C(NC(c1ccccc1)P(=O)(O)O)c1cccc(O)c1O (stereo not drawn) [Compound 21a, ((2,3-Dihydroxybenzamido)(phenyl)methyl)phosphonic acid], the “Effect on M. tuberculosis growth” value ([2]; 200 μM) was “none of the tested compounds affected M. tuberculosis growth” and the inhibition at 50 µM [1] was 66.5%.

In the case of CC(NC(=O)c1ccc2ccccc2c1O)P(=O)(O)O (stereo not drawn) [Compound 22c, (1-(1-Hydroxy-2-naphthamido)ethyl)phosphonic acid], the inhibition at 50 µM [1] is reported as 84.2%.

Work on O=C(O)c1cccc(O)c1O [Compound F2, 2,3-Dihydroxy benzoic acid] yielded an inhibition at 100 µM [1] of 93.3%.

For O=C(NCc1ccccc1)c1ccc2ccccc2c1O [Compound 25a, N-Benzyl-1-hydroxy-2-naphthamide], the “% Inhibition at 50 μM” value ([1]; EcDXR, 50 μM) was 30.4% and the inhibition at 50 µM [1] was 30%.

With O=C(NC(c1ccc(Cl)c(Cl)c1)P(=O)(O)O)c1ccccc1O (stereo not drawn) [Compound 20e, ((3,4-Dichlorophenyl)(2-hydroxybenzamido)methyl)phosphonic acid] the “Effect on M. tuberculosis growth” value ([2]; 500 μM) was “inhibited M. tuberculosis growth”, the MIC [2] was > 250 µM and the “Behaviour during dilution” value [3] was “precipitated during dilution”.

For O=C(NC(c1ccccc1)P(=O)(O)O)c1ccc2ccccc2c1O (stereo not drawn) [Compound 22a, ((1-Hydroxy-2-naphthamido)(phenyl)methyl)phosphonic acid], the “Effect on M. tuberculosis growth” value ([2]; 200 μM) was “none of the tested compounds affected M. tuberculosis growth”, the IC50 [1] was 16.9 µM and the “folds lower potency than 22b” value ([1]; EcDXR IC50 compared to 22b) was ~57 fold. For the same molecule, the inhibition at 50 µM [1] was 70.9%.

For O=C(NC(c1ccccc1)P(=O)(O)O)c1ccccc1O (stereo not drawn) [Compound 20a, ((2-Hydroxybenzamido)(phenyl)methyl)phosphonic acid], the “Effect on M. tuberculosis growth” value ([2]; 200 μM) was “none of the tested compounds affected M. tuberculosis growth”, the IC50 [1] was 33.2 µM and the “fold less potency than its counterpart 22a” value ([1]; EcDXR IC50 compared to 22a) was ~2 fold. It also gave an inhibition at 50 µM [1] of 94.6%.

O=C(O)c1ccc2ccccc2c1O [Compound F7, 1-Hydroxy-2-naphthoic acid] gave an inhibition at 100 µM [1] of 100%.

Molecule O=C(NCCc1ccccc1)c1ccc2ccccc2c1O [Compound 25b, 1-Hydroxy-N-phenethyl-2-naphthamide] has an inhibition at 50 µM [1] of 4.69%.

Work on O=Cc1cccc(O)c1O [Compound F9, 2,3-dihydroxy benzaldehyde] yielded an inhibition at 100 µM [1] of 86.5%.

In the case of O=C(O)c1coc2ccccc2c1=O [Compound F10, Chromone-3-carboxylic acid], the inhibition at 100 µM [1] is reported as 100%.

With O=C(NCP(=O)(O)O)c1ccccc1O [Compound 20b, ((2-hydroxybenzamido)methyl)phosphonic acid] the “Behaviour during dilution” value [3] was “precipitated during dilution”.

O=C(NCCCc1ccccc1)c1ccc2ccccc2c1O [Compound 25c, 1-Hydroxy-N-(3-phenylpropyl)-2-naphthamide] gave an inhibition at 50 µM [1] of 31.3%.

In the case of O=C(NCP(=O)(O)O)c1ccc2ccccc2c1O [Compound 22b, ((1-Hydroxy-2-naphthamido)methyl)phosphonic acid], the “Effect on M. tuberculosis growth” value ([2]; 500 μM) is reported as “inhibited M. tuberculosis growth”, the MIC [2] is reported as > 250 µM and the IC50 [1] is reported as 0.29 µM. The inhibition at 50 µM [1] was 76.3% and the “Activity against E. coli” value (E. coli) was “inactive against E. coli”.

For O=C(NC(c1cccc2ccccc12)P(=O)(O)O)c1ccc2ccccc2c1O (stereo not drawn) [Compound 22d, ((1-Hydroxy-2-naphthamido)(naphthalen-1-yl)methyl)phosphonic acid], the “Effect on M. tuberculosis growth” value ([2]; 500 μM) was “inhibited M. tuberculosis growth”, the MIC [2] was 125 µM (≈ 50.9 µg/mL) and the IC50 [1] was 4.44 µM. For the same molecule, the “fold improvement in IC50 value compared to 22a” value ([1]; EcDXR IC50 compared to 22a) was ~4 fold, the inhibition at 50 µM [1] was 73.7% and the “Activity against E. coli” value (E. coli) was “inactive against E. coli”.
